Screens: PubChem, several laboratories
S1P1 ag-PAM – agonists and agonism potentiators of human S1P1 receptor. P21453. AID 449. actives 0.57% (n = 56,000). activation, % at 9.5 µM. S1P1 CRE-bla cells, forskolin, beta-lactamase FRET, potentiator mode; S1P1 agonist co-added at EC20, 2 nM; 100% = saturating reference agonist, 0% = basal;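 active means activation above a cutoff set at the mean activation of all tested compounds plus 3 SD, cut at about 54% in these data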;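 further: forskolin at 4 µM as EC80 and the EC20 agonist is SEW2871; 100% = SEW2871 at its EC100 plus forskolin at EC80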
M1 ag – activates the M1 muscarinic receptor | actives 3% (n = 64,000) | B-score at 10 µM | CHO-M1 cells, Fluo-4 calcium fluorescence, agonist mode; hits give high values;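 active means fluorescence rise, raw or as B-score row- and column-corrected plate score, outside the 99.7% band of its plate's samples, either direction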
M1 antag – M1 muscarinic receptor (rat) antagonism | actives 3.4% (n = 64,000) | CHO-M1 cells, Fluo-4 calcium, ACh EC80 antagonist mode; hits give low values | B-score at 10 µM | P08482 | AID 628;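 active means calcium fluorescence response, raw or row-and-column corrected B-score, differing from the plate sample mean either way at a set confidence level, mostly lower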
S1P3 ag – agonists of human S1P3 receptor; Q99500; S1P3 NFAT-BLA reporter cells, agonism, FRET ratio; relative to 1 µM S1P, basal subtracted; activation, % at 4.5 µM; actives 0.1% (n = 60,000); AID 373;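 active means activation above the screen-wide mean plus 3 SD, cut at about 4.5% in these data, passing the limit was not always enough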
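Assay system: stable CHO line with human S1P3, Gα16, NFAT-BLA reporter; Detection: FRET β-lactamase substrate fluorescence, excitation 405 nm, 460/535 nm emission ratio, background-subtracted; Read-out: percent activation versus median 1 µM S1P response, basal-subtracted, per plate; Incubation: cells plated overnight, compound 4 h 37 °C, substrate 2 h RT.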
D1 mod – D1 dopamine receptor (human) allosteric modulation. actives 5.9% (n = 58,000). AID 641. P21728. HEK293 D1, CRE-luciferase, dopamine EC30 potentiation; actives deviate in either direction. B-score at 10 µM;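 active means luminescence count or its row- and column-corrected plate score outside the 99.7% band of the plate's sample wells, on either side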
Target sequence (P21728 whole entry, looked up): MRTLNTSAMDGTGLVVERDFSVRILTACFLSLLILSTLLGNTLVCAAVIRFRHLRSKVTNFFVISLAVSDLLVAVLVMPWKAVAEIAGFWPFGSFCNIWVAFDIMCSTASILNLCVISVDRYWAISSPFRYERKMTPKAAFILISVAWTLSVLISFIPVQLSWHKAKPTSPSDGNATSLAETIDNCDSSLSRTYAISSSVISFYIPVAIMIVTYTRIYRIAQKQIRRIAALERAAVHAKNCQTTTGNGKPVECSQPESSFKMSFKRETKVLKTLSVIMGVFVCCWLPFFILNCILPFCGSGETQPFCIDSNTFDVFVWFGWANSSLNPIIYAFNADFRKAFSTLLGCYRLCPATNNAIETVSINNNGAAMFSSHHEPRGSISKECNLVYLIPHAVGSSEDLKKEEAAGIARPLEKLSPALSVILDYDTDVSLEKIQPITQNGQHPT
* hit, by the source's call; / = not tested or not shown. A selection: hits, their analogues and other compounds. The true share with any hit is near 11%.

SMILES | S1P1 ag-PAM | M1 ag | M1 antag | S1P3 ag | D1 mod
Cc1ccc(NC(=O)c2ccccc2)s1 | 46 | 0.56 | -0.2 | -1 | -5.2*
Clc1ccc(-c2nc3nc4ccccc4nc3n2Cc2ccco2)cc1 | 80* | 0.086 | -0.43 | 1 | -2.5
Cc1nc2sc3c(c2c(=O)o1)CC(C)(C)OC3 | 1 | 0.64 | -0.24 | -3 | -0.071
CCCCn1c(=NC(C)=O)c(C#N)cc2c(=O)n3cccc(C)c3nc21 | -17 | 21* | 0.049 | 1 | -0.078
Cc1cc2c(c(=O)o1)C(C13C=CC(CC1)C3)C(C#N)=C(N)O2 (centres undefined) | 4 | -0.43 | -0.059 | -1 | -1.4
Cc1n[nH]c(C)c1S(=O)(=O)Nc1ccc2c(c1)OCCO2 | -10 | 0.34 | 2.3* | -1 | -4.2*
Cc1ccc(C(=O)Nc2ncc(Cc3ccccc3)s2)o1 | 30 | 0.31 | -0.029 | -1 | -2.8*
CN(C)Cc1cc(CCNC(=O)c2ccc(Cl)cc2)ccc1O | 10 | / | / | 0 | -2.9*
O=C(CCCC1=NS(=O)(=O)c2ccccc2N1)N1CCN(c2ccc(Cl)cc2)CC1 | 18 | 1.6 | -0.21 | 0 | -0.75
O=C(Nc1nc(-c2ccccc2)cs1)C1CCCCN1S(=O)(=O)c1ccccc1 (centres undefined) | 18 | 0.39 | -0.68 | 1 | -0.95
Clc1ccccc1-c1ccc(/C=N/n2cnnc2)o1 | -12 | 0.75 | -0.024 | 0 | -1.9
Cc1ccc(/C(O)=C2\C(=O)C(=O)N(CC(C)O)C2c2ccc(N(C)C)cc2)cc1 (centres undefined) | -14 | -0.46 | 0.012 | -1 | -0.012
CC(=O)c1c(C)[nH]c(C(=O)Nc2ccc3c(c2)OCCO3)c1C | 7 | -0.034 | -0.83 | 0 | -2.7*
CCC(C)NC(=O)C(NS(=O)(=O)c1ccc2c(c1)c(=O)n(C)c(=O)n2C)c1ccccc1 (centres undefined) | -14 | 0.39 | 0.0089 | 1 | -5.6*
CC(=O)Nc1ccccc1NC(=O)C(F)(F)F | -18 | -0.45 | 1.8* | 0 | 0.22
OC(c1cccc(OCc2ccccc2)c1)c1nnc(-c2ccccc2)o1 (centres undefined) | 111* | -2.3 | 0.19 | 0 | -1.3
c1ccc(-c2ccc(-c3ccccn3)nn2)nc1 | -2 | -0.29 | -0.65 | 0 | -8.7*
O=C(CCN1CCN(c2ccc(Cl)cc2)CC1)Nc1ccccc1F | -6 | 0.03 | 2.1* | 1 | -0.3
Cc1c(C(=O)NC2=NCCS2)oc2ccccc12 | 3 | -0.092 | 0.3 | 0 | -4.9*
Cc1ccc(C)c(OCCOCCN2CCOCC2)c1 | -9 | -0.48 | 0.5 | -1 | -1.4
COc1ccc(N2CC(C)Cn3c2nc2c3c(=O)[nH]c(=O)n2C)cc1 (centres undefined) | -10 | 1.2 | 0.049 | -1 | -0.35
Cc1nc2ccccc2c2oc(C(=O)NCc3ccccn3)cc12 | -36 | -1.6 | 0.18 | -1 | -3.7*
Cc1cc(NC(=O)CCC(=O)N(CCc2ccccc2)C(C(=O)NC2CCCC2)c2ccco2)no1 (centres undefined) | 14 | 1.3 | 2.4* | -1 | 0.19
O=C(NC1CCCCC1)C1CCN(S(=O)(=O)N2CCCCCC2)CC1 | 0 | -1.5 | 0.64 | 0 | -0.014
CCOC(=O)C1CCN(Cc2ccc(C(=O)OC)cc2)CC1 | / | 41* | -5.6* | -1 | -0.64
SMILES | S1P1 ag-PAM | M1 ag | M1 antag | S1P3 ag | D1 mod
O=c1oc2cc(O)ccc2c2c1CCCC2 | -16 | -0.37 | -0.26 | -1 | 1.9
Clc1ccccc1Cn1nnc2c(Nc3ccccc3)ncnc21 | -1 | -0.082 | 1.3 | 0 | 1.3
Cc1ccc(C2C(C(=O)c3sc(C)nc3C)=C(O)C(=O)N2CCCN(C)C)o1 (centres undefined) | 7 | -0.53 | -0.055 | 0 | 0.31
COC(=O)c1ccc(CSc2nc(C)nc3sc(C)c(C)c23)o1 | 7 | -0.099 | -0.067 | 0 | 0.59
O=C(O)CCc1ccc(-c2ccc(Cl)cc2)n1CC(=O)O | -15 | -0.63 | 0.18 | -1 | -3.7*
COc1ccc(Nc2nc(Nc3ccc(OC)cc3)nc(-n3[nH]c(=O)c(C)c3C)n2)cc1 | -103 | -0.41 | -2.8 | 17* | -0.61
CCOc1cc(S(=O)(=O)NCC2OCCc3ccccc32)c(OCC)cc1-n1cnnn1 (centres undefined) | -2 | 0.046 | 0.6 | -1 | -0.12
O=C(c1csc2c1CCCCC2)N1CCN(c2ncccn2)CC1 | -7 | 0.25 | 0.29 | -2 | 2.7
CCOC(=O)N1CCN(C(=O)Nc2ccc3nc(C)c(C)nc3c2)CC1 | -12 | -0.081 | -0.32 | -2 | -0.12
COc1ccccc1Cn1c(-c2ccco2)nc2nc3ccccc3nc21 | -15 | 0.0089 | 0.011 | -1 | 12*
Cc1nc(NC2=NCN(Cc3ccccc3)CN2)nc2ccccc12 | 18 | 4.5* | 0.7 | -2 | -0.17
CCCCc1ccc(-c2ccc(C)cc2O)nc1 | -2 | -1.2 | 1.2 | -1 | -5.3*
COc1ccc2nc(-c3ccccc3)[nH]c2c1 | 1 | 0.5 | 0.77 | -1 | -5.3*
COC(=O)Cn1c(CCS(=O)(=O)c2ccc(C)cc2)nc2ccccc21 | 12 | 0.33 | -0.034 | 0 | -0.19
CS(=O)(=O)N(CC(=O)NCc1ccncc1)c1cc(Cl)cc(Cl)c1 | / | -0.81 | 0.044 | / | -0.2
CC1CCN(CCNC(=O)c2ccc3c(=O)n(CCc4ccccc4)c(=O)[nH]c3c2)CC1 | / | -2* | 0.17 | / | -1.1
CCOC(=O)c1cnn(-c2nc(C)cc(C)n2)c1N | 14 | 0.15 | -0.0019 | 1 | /
Cc1occc1-c1nnc(SCC(=O)N2CCCc3ccccc32)n1Cc1ccco1 | -8 | 0.66 | -0.089 | 0 | -2.6*
Clc1ccc2nc(CN3CCCc4ccccc43)cn2c1 | 14 | 0.021 | -0.56 | 0 | 1.3
CCn1cc(C(=O)NCC2CCCO2)c(=O)c2cc(S(=O)(=O)N3CCCCCC3)ccc21 (centres undefined) | -1 | 0.03 | 0.26 | 0 | -0.15
CCN(CC)c1ccc2c(Cl)c(Br)c(=O)oc2c1 | 49 | 38* | 0.46 | -1 | -0.16
Cc1nnc(SCCn2c(N3CCC(Cc4ccccc4)CC3)nc3c2c(=O)[nH]c(=O)n3C)s1 | / | -0.62 | -0.76 | / | 0.42
COc1ccc(CCNC(=O)c2c(O)c3c([nH]c2=O)CCCC3)cc1 | / | -0.097 | -0.44 | / | 1.8
Cc1nc(NC2=NCN(Cc3cccnc3)CN2)nc2ccccc12 | -5 | 0.78 | -11* | 0 | /
O=C(Nc1ccccc1N1CCCC1)c1ccc(Br)o1 | -8 | 0.53 | -0.52 | 0 | 0.4
Cc1cc(Nc2ccc(N3CCC(C)CC3)cc2)n2ncnc2n1 | 0 | 0.54 | -0.36 | 0 | 0.014
C=CCSc1nnc(NC(=O)CSc2nc3ccccc3o2)s1 | 9 | -0.48 | -2.1 | -1 | -0.35
Cn1cnnc1Sc1nc2ccccc2nc1NS(=O)(=O)c1ccccc1 | -4 | -0.043 | -0.061 | 0 | -1
O=c1oc2c(CN3CCCCC3)c(O)ccc2cc1-c1nc2ccccc2[nH]1 | 52 | 182* | -18* | -1 | -0.4
O=S(=O)(Nc1nccs1)c1ccc(NS(=O)(=O)c2cccs2)cc1 | 5 | -0.15 | -0.26 | -1 | -0.31
